# Measurements collected from several papers.
# Each line is one published result; the experiments were not run side by side.
# Target: Casein kinase I isoform alpha-like (CSNK1A1L, Homo sapiens, UniProt Q8N752)
# Sequence (Q8N752 1-337, as in one of the studies): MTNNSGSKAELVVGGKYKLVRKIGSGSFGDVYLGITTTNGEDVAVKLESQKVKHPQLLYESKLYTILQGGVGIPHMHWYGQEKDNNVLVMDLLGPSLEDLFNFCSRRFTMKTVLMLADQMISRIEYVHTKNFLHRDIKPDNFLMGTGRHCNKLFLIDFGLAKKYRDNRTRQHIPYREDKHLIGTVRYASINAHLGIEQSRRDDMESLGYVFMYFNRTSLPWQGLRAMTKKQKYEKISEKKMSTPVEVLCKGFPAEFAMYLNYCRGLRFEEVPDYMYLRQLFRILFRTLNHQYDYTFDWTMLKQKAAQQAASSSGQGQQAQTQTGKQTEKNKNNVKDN
Structure (SMILES),effect on,technique,tested at,remaining binding
C[C@@H]1CCN(c2nccc(-c3cnn4ncccc34)n2)C1,binding,,1 µM,81%
c1cncc(-c2cccc(Nc3nccc(NC4CCCCC4)n3)c2)c1,binding,competition with immobilised ligand,10 µM,92%
COc1ccnn2ncc(-c3ccnc(N(C)C)n3)c12,binding,,1 µM,91%
COc1cnc(Nc2cccc(S(N)(=O)=O)c2)nc1N1CCN(c2ccccc2)C(=O)C1,binding,competition with immobilised ligand,1 µM,100%
C=CC(=O)N1CCC(C(=O)NCC(=O)N2CCN(c3nc(-c4cnc(N)nc4C(F)F)nc(N4CCOCC4)n3)CC2)CC1,binding,competition with immobilised ligand,1 µM,100%
FC(F)(F)Oc1cccc(-c2cnc3ccc(-c4ccncc4)nn23)c1,cell-free assay,competition with immobilised ligand,5 µM,90%
N[C@@H]1CCN(c2nccc(-c3cnn4ncccc34)n2)C1,binding,,1 µM,100%
N#Cc1ccc(Nc2ccc3[nH]c(=O)[nH]c3c2)c(Cl)c1,cell-free assay,competition with immobilised ligand,1 µM,100%
CN(CCCC(F)(F)F)c1nccc(-c2cnn3ncccc23)n1,binding,,1 µM,91%
O=C(c1ccc(Nc2ncc(Cl)c(-c3cc4ccccc4s3)n2)cc1)N1CCC(N2CCCC2)CC1,binding,competition with immobilised ligand,1 µM,100%
CNCc1ccccc1-c1csc([C@@H](C)Nc2nc(C)nc3cc(OC)c(OC)cc23)c1,cell-free assay,competition with immobilised ligand,1 µM,100%
Nc1ncc2c(n1)-c1c([nH]c3ccc(C#CC4CC4)cc13)CCCC2,binding,competition with immobilised ligand,1 µM,99%
F[C@@H]1CCN(c2nccc(-c3cnn4ncccc34)n2)C1,binding,,1 µM,100%
CN(C(=O)c1ccccc1)c1cc(N(C)c2ccc3c(c2)CCc2ccc(C(=O)NCCN4CCOCC4)cc2C3=O)ccc1F,cell-free assay,competition with immobilised ligand,1 µM,100%
CN(C)c1nccc(-c2cnn3ncccc23)n1,binding,,1 µM,98%
C[C@H](c1ccnc(Nc2nc3ccc(-c4cc(N(C)C)ncn4)cc3[nH]2)c1)N1CCN(C(=O)CC(F)(F)F)CC1,cell-free assay,competition with immobilised ligand,0.1 µM,94%
O=C(c1ccc(Nc2ncc(Cl)c(-c3ccc(Cl)s3)n2)cc1)N1CCC(N2CCCC2)CC1,binding,competition with immobilised ligand,1 µM,100%
CN(C)C(=O)Cn1cc(-c2nc([C@@](C)(c3ccc(-c4cnc(N)nc4)cc3)C3CC3)no2)cn1,cell-free assay,competition with immobilised ligand,1 µM,100%
O=C(NCC1CCOCC1)c1n[nH]cc1NC(=O)c1c(F)cccc1F,binding,competition with immobilised ligand,1 µM,85%
CNC(=O)Nc1ccc2c(c1)CC[C@@]21OC(=O)N(CC(=O)N(Cc2ccc(F)cc2)[C@@H](C)C(F)(F)F)C1=O,cell-free assay,competition with immobilised ligand,1 µM,88%
Cc1cnc(Nc2ccc(C(=O)N3CCC(N4CCCC4)CC3)cc2)nc1-c1cc2ccccc2s1,binding,competition with immobilised ligand,1 µM,100%
